Data set [1] is described as follows: Metal chelating activity of compound assessed as compound-Cu2+ complex formation at 0.02 mM after 10 mins in presence of CuSO4.5H2O by complexometric indicator murexide based UV-Vis spectrophotometric analysis. The class given is physicochemical. Conditions: 20 µM. The method, boiled down: (§1)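 Compound (0.02-2 mM) incubated with CuSO4 (120 µM) for 10 min at rt, in 10 mM hexamine/HCl with 10 mM KCl (pH 5.0), or in buffer/MeOH 75:25 for poorly soluble compounds. Murexide added, 1 min more. The A485/A520 ratio gives free Cu2+ from a CuSO4 calibration curve (0-125 µM). % chelation is taken by difference from the no-compound control; triplicates.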

The nature of data set [2]: Metal chelating activity of compound assessed as compound-Cu2+ complex formation at 0.1 mM after 10 mins in presence of CuSO4.5H2O by complexometric indicator murexide based UV-Vis spectrophotometric analysis. The class given is physicochemical. Conditions: 100 µM. The method in brief:
as §1

Data set [3] can be described thus: Reactive carbonyl species trapping activity of compound assessed as MGO adduct formation at 10 mM preincubated for 24 hrs with MGO measured after 0.25 hrs by LCMS analysis. In kind it is physicochemical. Conditions: 10000 µM.
Data set [4] in a line: Metal chelating activity of compound assessed as compound-Cu2+ complex formation at 2 mM after 10 mins in presence of CuSO4.5H2O by complexometric indicator murexide based UV-Vis spectrophotometric analysis. In kind it is physicochemical. Conditions: 2000 µM. The method in brief:
as §1

A further data set is filed under the species Rattus norvegicus. Description: Cytotoxicity against rat […] PC12 cells assessed as reduction in cell viability at 10 to 100 uM after 24 hrs by WST8-based CCK8 assay. In kind it is toxicity. Conditions: pc-12, 24 h. The method in brief: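 PC12 Adh cells (rat pheochromocytoma-derived) grown in F-12K with 2.5% FBS, 15% horse serum and pen/strep at 37 °C, 5% CO2. Seeded at 5×10^3 cells/well; treated at 80% confluency with 10 or 100 µM for 24 h. 10% DMSO served as positive cytotoxicity control. CCK-8 added for 1 h at 37 °C, absorbance read at 450 nm. Viability given as % of untreated cells; at least three experiments in triplicate.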
On the technique in general: Tetrazolium dyes change colour on reduction, which living cells bring about.

The nature of data set [5]: Reactive carbonyl species trapping activity of compound assessed as MDA adduct formation at 10 mM preincubated for 24 hrs with MDA measured after 1 hr by LCMS analysis. The class given is physicochemical. Conditions: 10000 µM.
The nature of data set [6]: Reactive carbonyl species trapping activity of compound assessed as MGO adduct formation at 10 mM preincubated for 24 hrs with MGO measured after 1 hr by LCMS analysis. The class given is physicochemical. Conditions: 10000 µM.
A short description of data set [7]: Metal chelating activity of compound assessed as compound-Cu2+ complex formation at 0.08 mM after 10 mins in presence of CuSO4.5H2O by complexometric indicator murexide based UV-Vis spectrophotometric analysis. The class given is physicochemical. Conditions: 80 µM. The method in brief:
as §1

The nature of data set [8]: Reactive carbonyl species trapping activity of compound assessed as MGO adduct formation at 10 mM preincubated for 24 hrs with MGO measured after 0.5 hrs by LCMS analysis. In kind it is physicochemical. Conditions: 10000 µM.
Data set [9] can be described thus: Reactive carbonyl species trapping activity of compound assessed as MDA adduct formation at 10 mM preincubated for 24 hrs with MDA measured after 0.5 hrs by LCMS analysis. The class given is physicochemical. Conditions: 10000 µM.
The nature of data set [10]: Reactive carbonyl species trapping activity of compound assessed as MGO adduct formation at 10 mM preincubated for 24 hrs with MGO measured after 5 hrs by LCMS analysis. Conditions: 10000 µM. In kind it is physicochemical.
Data set [11] in a line: Reactive carbonyl species trapping activity of compound assessed as MDA adduct formation at 10 mM preincubated for 24 hrs with MDA measured after 0.25 hrs by LCMS analysis. The class given is physicochemical. Conditions: 10000 µM.
Data set [12] can be described thus: Reactive carbonyl species trapping activity of compound assessed as MDA adduct formation at 10 mM preincubated for 24 hrs with MDA measured after 5 hrs by LCMS analysis. The class given is physicochemical. Conditions: 10000 µM.
Data set [13] in a line: Reactive carbonyl species trapping activity of compound assessed as MGO adduct formation at 10 mM preincubated for 24 hrs with MGO measured after 15 mins by LCMS analysis. In kind it is physicochemical. Conditions: 0.25 h, 10000 µM.
The nature of data set [14]: Metal chelating activity of compound assessed as compound-Cu2+ complex formation at 0.05 mM after 10 mins in presence of CuSO4.5H2O by complexometric indicator murexide based UV-Vis spectrophotometric analysis. Conditions: 50 µM. The class given is physicochemical. The method in brief:
as §1

Data set [15] is described as follows: Reactive carbonyl species trapping activity of compound assessed as MDA adduct formation at 10 mM preincubated for 24 hrs with MDA measured after 24 hrs by LCMS analysis. The class given is physicochemical. Conditions: 10000 µM.
Data set [16] is described as follows: Metal chelating activity of compound assessed as compound-Cu2+ complex formation at 1 mM after 10 mins in presence of CuSO4.5H2O by complexometric indicator murexide based UV-Vis spectrophotometric analysis. The class given is physicochemical. Conditions: 1000 µM. The method, boiled down:
as §1

Data set [17] can be described thus: Antioxidant activity assessed as inhibition of AAPH-induced peroxyl radical generation measured as trolox equivalent at 10 uM preincubated for 30 mins followed by AAPH addition measured evey 60 secs for 60 cycles by ORAC-FL assay. The class given is functional. Conditions: in the assay text read “90 secs” for “60 secs”. The method in brief:
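Fluorescein (12 nM) preincubated with compound (1-20 µM) or Trolox standard (1-50 µM) in D-PBS, at least 30 min at 37 °C. Reaction started with AAPH (30 mM). Fluorescence (ex 485/em 520 nm) read every 90 s for 60 cycles. Net AUC is converted to Trolox equivalents via the Trolox calibration line. Values are reported at 10 µM, from at least three independent experiments in triplicate.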

A short description of data set [18]: Reactive carbonyl species trapping activity of compound assessed as MGO adduct formation at 10 mM preincubated for 24 hrs with MGO measured after 24 hrs by LCMS analysis. The class given is physicochemical. Conditions: 10000 µM.
The nature of data set [19]: Metal chelating activity of compound assessed as compound-Cu2+ complex formation at 0.5 mM after 10 mins in presence of CuSO4.5H2O by complexometric indicator murexide based UV-Vis spectrophotometric analysis. The class given is physicochemical. Conditions: 500 µM. The method in brief: as §1
Data set [20] in a line: Metal chelating activity of compound assessed as compound-Cu2+ complex formation at 200 uM after 10 mins in presence of CuSO4.5H2O by complexometric indicator murexide based UV-Vis spectrophotometric analysis. The class given is physicochemical. The method, boiled down:
as §1

For `COc1cc(/C=C/C(=O)NCCCCC(N)CN)ccc1O.Cl.Cl` (stereo not drawn), the Activity in [1] is recorded as 5.39%; in [2], 15.88%; in [3], 100%; in data set [4], 59.06%; in the data set listed under Rattus norvegicus, “Non-Toxic”; in data set [5] it was 17%. In addition, the Activity in data set [6] came to 100%; in data set [7] it was 12.17%; in data set [8] it was 100%; in data set [9], 17%; in [10], 100%; in [11], 17%. Besides, the Activity in data set [12] was 24%; in data set [13] it was 100%; in data set [14], 7.96%; in data set [15], 100%; in data set [16] it was 52.15%; in [18], 100%. For the same compound, the Activity in data set [19] was 42.89%. Further, the Activity (umolequiv/umol) in data set [17] stood at 1.5.
Regarding `Cl.Cl.NCC(N)CCC(=O)N1CCN(C(=O)c2cc(O)c(O)c(O)c2)CC1` (stereo not drawn), the Activity is 5.71% in data set [1]; 29.96% in data set [2]; 81% in [3]; 76.14% in data set [4]; “Non-Toxic” in the data set filed under Rattus norvegicus; 68% in [5]. In addition, the Activity in data set [20] worked out at 52.75%; in [6], 87%; in data set [7] it was 22.88%; in data set [8], 85%; in [9] it was 67%; in data set [10] it was 88%. Also, the Activity in [11] is reported as 50%; in data set [12], 69%; in [13], 81%; in [14], 14%; in data set [15], 87%; in data set [16], 78.48%. Besides, the Activity in data set [18] is 100%; in data set [19] it was 74.33%. Besides, the Activity (umolequiv/umol) in [17] stood at 0.89.
Turning to `Cl.Cl.NCC(N)C(=O)N1CCNCC1` (stereo not drawn), the Activity is given as 3.25% in data set [1]; 13.97% in [2]; 62.15% in data set [4]; “Non-Toxic” in the data set filed under Rattus norvegicus; 100% in data set [5]; 23.6% in data set [20]. Moreover, the Activity in [6] worked out at 37%; in [7], 10.65%; in data set [8] it was 33%; in data set [9], 100%; in data set [10], 51%; in [11], 100%. Further, the Activity is recorded as 100% in data set [12]; 7.07% in data set [14]; 100% in data set [15]; 51.61% in data set [16]; 82% in data set [18]; 40.27% in data set [19]. Besides, the Activity (umolequiv/umol) in data set [17] is 0.
Turning to `Cc1c(O)c(=O)ccn1CCC(=O)NCCCCC(N)CN.Cl.Cl` (stereo not drawn), the Activity is given as 21.31% in data set [1]; 52.98% in data set [2]; 99% in data set [3]; 97.73% in data set [4]; “Non-Toxic” in the data set filed under Rattus norvegicus; 88% in [5]. Besides, the Activity in data set [20] was determined as 74.7%; in data set [6], 99%; in data set [7] it was 48.35%; in data set [8], 99%; in data set [9], 88%; in data set [10], 99%. For the same compound, the Activity in data set [11] worked out at 86%; in data set [12], 89%; in [13], 99%; in data set [14], 38.95%; in data set [15] it was 92%; in data set [16] it was 96%. For the same compound, the Activity in [18] worked out at 100%; in [19], 91.66%. In data set [17], the Activity (umolequiv/umol) is 1.24.
In the case of `Cl.Cl.NCC(N)CCCNC(=O)CCn1cccc(O)c1=O` (stereo not drawn), the Activity in [1] is 12.16%; in data set [2], 40.8%; in [3], 97%; in data set [4], 76.75%; in the data set listed under Rattus norvegicus, “Non-Toxic”; in data set [5], 7%. For the same compound, the Activity in data set [20] turned out to be 59.96%; in [6], 98%; in data set [7], 35.49%; in [8], 100%; in data set [9] it was 4%; in [10] it was 99%. The Activity in [11] worked out at 0%; in data set [12] it was 75%; in [13], 97%; in data set [14], 24.84%; in data set [15], 86%; in data set [16], 76.43%. Besides, the Activity amounted to 98% in data set [18] and 73.21% in data set [19]. In addition, the Activity (umolequiv/umol) in data set [17] was determined as 1.03.
As to `Cl.Cl.NCC(N)CCC(=O)N1CCN(C(=O)CCn2cccc(O)c2=O)CC1` (stereo not drawn), the Activity in data set [1] is given as 11.76%; in data set [2], 36.03%; in data set [3] it was 97%; in data set [4] it was 76.53%; in the data set listed under Rattus norvegicus it was “Non-Toxic”; in data set [5], 81%. Also, the Activity was found to be 53.23% in [20]; 98% in data set [6]; 31.08% in [7]; 97% in data set [8]; 76% in data set [9]; 99% in [10]. Further, the Activity in data set [11] was found to be 74%; in [12], 85%; in data set [13] it was 97%; in [14], 23.88%; in data set [15], 84%; in data set [16] it was 74.59%. The Activity is on record as 98% in data set [18] and 71.58% in data set [19]. For the same compound, in data set [17], the Activity (umolequiv/umol) came to 0.99.

(Values after ChEMBL document CHEMBL3865830, “Multifunctional diamine AGE/ALE inhibitors with potential therapeutical properties against Alzheimer's disease” (Eur J Med Chem, 2016).)
